Experimental data taken from article PMC12393906 (Molecular Therapy, 2025).

Tests used:
C57BL/6 mice = assay: Tail bleeding time and hemoglobin content; assay type: in vivo, mouse; settings: iv 0.3 μg/g BW
Ero1α/β-null platelets [1] = assay: Platelet aggregation and ATP secretion in knockout platelets; assay type: cell-based, mouse
Summary of the method: (§1)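 Washed mouse platelets (WT control, C57BL/6 or Ero1α/β-null) were pretreated 20 min at 37°C with 0.1% DMSO vehicle or test compound. After agonist addition, aggregation and ATP secretion were recorded together in a lumi-aggregometer at 37°C with stirring at 1,000 rpm.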

Ero1α/β-null platelets [2] = assay type: cell-based, mouse
Summary of the method: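 Washed mouse platelets (2 × 10^8/mL in HEPES-Tyrode; C57BL/6 or Ero1α/β-null) were pretreated 20 min at 37°C with 0.1% DMSO vehicle or test compound. Agonist was added for 5 min at 37°C. Cells were stained 15 min with labelled anti-P-selectin or JON/A (activated αIIbβ3) and read by flow cytometry as geometric mean fluorescence intensity.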

Recombinant human ERO1α = biological target: T1, Recombinant human ERO1α (Homo sapiens, UniProt Q96HE7); assay: fluorescence-based ERO1α activity assay; assay type: biochemical; settings: read-out: IC50 (ERO1α activity); mean ± SD, n = 3
T1 sequence (Q96HE7 24-468): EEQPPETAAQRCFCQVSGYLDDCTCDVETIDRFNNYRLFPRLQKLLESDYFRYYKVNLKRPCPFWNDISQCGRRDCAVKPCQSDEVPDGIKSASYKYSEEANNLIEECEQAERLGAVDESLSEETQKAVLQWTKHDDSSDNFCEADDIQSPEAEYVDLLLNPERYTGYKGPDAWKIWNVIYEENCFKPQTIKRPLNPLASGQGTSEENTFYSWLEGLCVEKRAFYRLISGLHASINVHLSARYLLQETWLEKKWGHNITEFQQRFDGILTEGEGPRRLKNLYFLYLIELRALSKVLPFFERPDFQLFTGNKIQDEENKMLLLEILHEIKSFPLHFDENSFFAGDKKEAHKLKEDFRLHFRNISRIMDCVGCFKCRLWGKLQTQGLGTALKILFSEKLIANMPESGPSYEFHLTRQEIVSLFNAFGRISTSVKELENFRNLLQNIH

mouse platelets [3] = assay: Platelet aggregation assay and ATP secretion; assay type: cell-based
Summary of the method: as §1

mouse platelets [4] = assay: Analysis of cell viability; assay type: cell-based; settings: 5 μM; incubation 20 minutes to 24 hours
Summary of the method: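 Platelets were isolated from ACD blood of C57BL/6, WT control or Ero1α/β CKO mice (8–12 weeks) and washed in HEPES-Tyrode buffer at 2 × 10^8 cells/mL. They were incubated at 37°C with vehicle (0.1% DMSO) or test compound for various times. Cells were then labelled with FITC-annexin V for 20 min and read by flow cytometry.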

[5] = 1 or 2.5 μM, 0.015 U/mL thrombin or 0.05 μg/mL CRP

In the case of `O=C(O)c1cc(N2N=C(C(F)(F)F)/C(=C/c3ccc(-c4ccccc4)o3)C2=O)ccc1Cl` [EN460], the “tail bleeding times and blood loss” value (C57BL/6 mice) is reported as “did not prolong tail bleeding times or increase blood loss”, the ATP secretion (Ero1α/β-null platelets [1]; 2.5 μM, 0.015 U/mL thrombin) is reported as “not ATP secretion” and the thrombin-induced aggregation (Ero1α/β-null platelets [1]; 2.5 μM, 0.015 U/mL thrombin) is reported as “markedly inhibited thrombin-induced aggregation”. The “thrombin-stimulated aggregation and ATP secretion” value (Ero1α/β-null platelets [1]; 5 μM, 0.015 U/ml thrombin) was “significantly inhibited both responses”, the “P-selectin exposure and αIIbβ3 integrin activation in resting platelets” value (Ero1α/β-null platelets [2]; M6766 5 μM, EN460 2.5 μM, no agonist) was “appeared to increase the levels of these surface markers” and the “agonist-induced P-selectin exposure and αIIbβ3 integrin activation” value (Ero1α/β-null platelets [2]; various concentrations, 0.01 U/mL thrombin, 0.025 μg/mL CRP) was “significantly reduced”. The IC50 (Recombinant human ERO1α) was 5.5 ± 1.6 µM, the ATP secretion (mouse platelets [3]; 1 μM, 0.5 µM U46619) was “without affecting ATP secretion” and the platelet aggregation (mouse platelets [3]; 1 μM, 0.5 µM U46619) was “completely inhibited U46619-induced platelet aggregation”. The “platelet aggregation and ATP secretion” value (mouse platelets [3]; 5 μM, 0.5 µM U46619) was “abolished both responses”, the “platelet aggregation and ATP secretion” value (mouse platelets [3]; 5 μM, 0.015 U/mL thrombin or 0.05 μg/mL CRP) was “markedly inhibited platelet aggregation and ATP secretion” and the “platelet aggregation and ATP secretion” value (mouse platelets [3]; 1-5 µM, 0.5 µM A23187) was “also inhibited platelet aggregation and ATP secretion”. For the same compound, the “platelet aggregation and ATP secretion” value (mouse platelets [3]; 1-5 µM, high concentration of thrombin (0.1 U/ml)) was “significantly inhibited both responses”, the ATP secretion (mouse platelets [3]; [5]) was “had no effect on ATP secretion” and the platelet aggregation (mouse platelets [3]; [5]) was “significantly inhibited aggregation”. The “platelet aggregation and ATP secretion” value (mouse platelets [3]; 2.5 or 5 μM, high concentration of CRP (0.2 µg/ml)) was “significantly inhibited both responses” and the “annexin V binding (platelet viability)” value (mouse platelets [4]) was “markedly increased annexin V binding within 20 min”.
